Data from ChEMBL document CHEMBL1145951, “Phenethyl amides as novel noncovalent inhibitors of hepatitis C virus NS3/4A protease: discovery, initial SAR, and molecular modeling” (J Med Chem, 2003).
Starred links: 1 amine or outer side, 2 acyl side, 3 side chain; linkers in the order of their positions; H or OH if unused. Non-standard residues stand in square brackets, D forms with d. Residues, ends and D or L forms follow the SMILES beside them. ξ: configuration not given here. *: point of attachment. Dip = N[C@H](C(=O)O)C(c1ccccc1)c1ccccc1; X4 = O=C(C(=O)[*:2])[C@H](CC(F)F)N[*:1]; X1 = O=C(NOCc1ccccc1)[C@H](CC(F)F)N*; Abu(4,4-F2) = N[C@@H](CC(F)F)C(=O)O; N(Me)CH2CH2Ph = CN(CCc1ccccc1)*; Cha = N[C@@H](CC1CCCCC1)C(=O)O; NH(CH2)3Ph = c1ccc(CCCN*)cc1; NHPhenethyl = c1ccc(CCN*)cc1; X6 = c1ccc2c(c1)CC(N*)C2; ξE = NC(CCC(=O)O)C(=O)O; Cbz = O=C(OCc1ccccc1)*; Boc = CC(C)(C)OC(=O)*; NHBn = c1ccc(CN*)cc1; X2 = Clc1ccccc1CCN*; X5 = C1CCC(CCN*)CC1

Columns and labels:
[1] = molecular target: Hepatitis C virus serine protease, NS3/NS4A (Hepatitis C virus, UniProt A3EZI9+D2K2A8); test: (§1) Inhibitory activity against Hepatitis C NS3/NS4A protease; format: protein-complex assay, Hepacivirus hominis
In short: (§2)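 Enzyme was the HCV NS3 protease domain with an NS4A cofactor peptide. IC50 values are means of two independent experiments, or of three to four for some series.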

[2] = molecular target: Hepatitis C virus serine protease, NS3/NS4A (Hepatitis C virus, UniProt D2K2A8+A3EZI9); test: as §1; format: protein-complex assay, Hepacivirus hominis; in short: as §2
[3] = molecular target: T1, NS3 (Hepatitis C virus, UniProt A3EZJ3); test: Binding affinity for wild type NS3 protease; design: species or system Hepacivirus hominis
In short: (§3)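 Protease domain of HCV NS3 with NS4A cofactor peptide. Ki found from steady-state kinetics as reversible competitive inhibition. A second Ki was calculated from pre-steady-state displacement of an active-site fluorescent probe, using k_off/k_on.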

[4] = molecular target: T2, NS3 (Hepatitis C virus, UniProt A3EZJ3, K136M); test: Binding affinity NS3 protease K136M; design: species or system Hepacivirus hominis
[5] = molecular target: T3, NS3 (Hepatitis C virus, UniProt A3EZJ3, K136R); test: Binding affinity for NS3 protease K136R; design: species or system Hepacivirus hominis
[6] = molecular target: T2, NS3; test: Binding affinity for enzyme K136M; design: species or system Hepacivirus hominis
[7] = molecular target: T3, NS3; test: Binding affinity for enzyme K136R; design: species or system Hepacivirus hominis
[8] = molecular target: T4, Neutrophil elastase (Homo sapiens, UniProt P08246); test: Binding affinity for enzyme human leukocyte HLE
T4 sequence (P08246 whole entry): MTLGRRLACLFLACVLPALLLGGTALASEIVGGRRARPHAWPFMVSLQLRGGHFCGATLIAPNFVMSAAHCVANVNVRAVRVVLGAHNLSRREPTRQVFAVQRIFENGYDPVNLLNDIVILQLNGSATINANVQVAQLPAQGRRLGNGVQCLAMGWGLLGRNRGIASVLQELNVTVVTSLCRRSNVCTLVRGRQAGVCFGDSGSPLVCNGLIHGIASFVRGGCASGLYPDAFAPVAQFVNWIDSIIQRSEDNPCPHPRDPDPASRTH

[9] = molecular target: T1, NS3; test: Binding affinity for enzyme NS3 protease wild-type; design: species or system Hepacivirus hominis; in short: as §3

| SMILES | IC50 [1] | other results |
| --- | --- | --- |
| CC(C)COC(=O)NC(CCC(=O)O)C(=O)N[C@@H](CC(C)C)C(=O)NC(CS)C(=O)NCCc1ccccc1 (stereo partly specified) | 19000 nM | – |
| COC(=O)c1ccc(CCNC(=O)C(CS)NC(=O)[C@H](CC(C)C)NC(=O)C(CCC(=O)O)NC(=O)OCC(C)C)cc1 (stereo partly specified) | 17000 nM | – |
| CC(C)C[C@H](NC(=O)[C@@H](NC(=O)OC(C)(C)C)C(C)C)C(=O)N[C@@H](CC(F)F)C(=O)C(=O)O | – | IC50 [2]: 460 nM |
| CC(C)COC(=O)NC(C(=O)N[C@@H](CC(C)C)C(=O)NC(CC(F)F)C(=O)NCCc1ccc(C(=O)O)cc1Cl)C(C)C (stereo partly specified) | – | Ki [3]: 2100 nM; Ki [4]: 4000 nM; Ki [5]: 2300 nM |
| CC(C)C[C@H](NC(=O)C(CCC(=O)O)NC(=O)OC(C)(C)C)C(=O)NC(CC(F)F)C(=O)NCCc1ccccc1Cl (stereo partly specified) | – | Ki [6]: 13500 nM; Ki [7]: 8300 nM; Ki [8]: > 100000 nM; Ki [9]: 7300 nM |
| COC(=O)c1cccc(CCNC(=O)C(CS)NC(=O)[C@H](CC(C)C)NC(=O)C(CCC(=O)O)NC(=O)OCC(C)C)c1 (stereo partly specified) | 25000 nM | – |
| COC(=O)c1ccccc1CCNC(=O)C(CS)NC(=O)[C@H](CC(C)C)NC(=O)C(CCC(=O)O)NC(=O)OCC(C)C (stereo partly specified) | 54000 nM | – |
| CC(C)COC(=O)NC(CCC(=O)O)C(=O)N[C@@H](CC(C)C)C(=O)NC(CS)C(=O)NCCc1ccccc1C(=O)O (stereo partly specified) | > 100000 nM | – |
| CC(C)COC(=O)NC(CCC(=O)O)C(=O)N[C@@H](CC(C)C)C(=O)NC(CC(F)F)C(=O)NCCc1ccc(C(=O)O)cc1Cl (stereo partly specified) | – | Ki [6]: 1300 nM; Ki [7]: 900 nM; Ki [8]: > 100000 nM; Ki [9]: 600 nM |
| CC(=O)N[C@@H](CC(=O)O)C(=O)N[C@@H](CCC(=O)O)C(=O)N[C@H](C(=O)N[C@@H](CCC(=O)O)C(=O)N[C@@H](CC1CCCCC1)C(=O)N[C@@H](CS)C(=O)N(C)CCc1ccccc1)C(c1ccccc1)c1ccccc1 (Ac-DE[Dip]E[Cha]C-{N(Me)CH2CH2Ph}) | 70000 nM | – |
| CC(C)C[C@H](NC(=O)[C@H](CCC(=O)O)NC(=O)OC(C)(C)C)C(=O)N[C@@H](CS)C(=O)O (Boc-Glu-Leu-Cys-OH) | > 200000 nM | – |
| CC(C)C[C@H](NC(=O)C(CCC(=O)O)NC(=O)OC(C)(C)C)C(=O)N[C@@H](CS)C(=O)NCc1ccccc1 (stereo partly drawn) (Boc-[ξE]-Leu-Cys-NHBn) | > 200000 nM | – |
| CC(C)C[C@H](NC(=O)C(CCC(=O)O)NC(=O)OC(C)(C)C)C(=O)N[C@@H](CS)C(=O)NCCc1ccccc1 (stereo partly drawn) (Boc-[ξE]-Leu-Cys-NHPhenethyl) | 27000 nM | – |
| CC(C)C[C@H](NC(=O)[C@@H](NC(=O)OCc1ccccc1)C(C)C)C(=O)N[C@@H](CS)C(=O)NCCc1ccccc1 (Cbz-Val-Leu-Cys-NHPhenethyl) | > 400000 nM | – |

Continued by falling IC50 [1], values first:

| IC50 [1] | SMILES | other results |
| --- | --- | --- |
| 9200 nM | CC(C)COC(=O)NC(CCC(=O)O)C(=O)N[C@@H](CC(C)C)C(=O)NC(CS)C(=O)NCCc1cccc(C(=O)O)c1 (stereo partly specified) | – |
| 6500 nM | CC(C)C[C@H](NC(=O)C(CCC(=O)O)NC(=O)OC(C)(C)C)C(=O)N[C@@H](CS)C(=O)NCCc1ccccc1Cl (stereo partly specified) | – |
| 3200 nM | COC(=O)c1ccc(CCNC(=O)C(CS)NC(=O)[C@H](CC(C)C)NC(=O)C(CCC(=O)O)NC(=O)OCC(C)C)c(Cl)c1 (stereo partly specified) | – |
| 1700 nM | CC(=O)N[C@@H](CC(=O)O)C(=O)N[C@@H](CCC(=O)O)C(=O)N[C@H](C(=O)N[C@@H](CCC(=O)O)C(=O)N[C@@H](CC1CCCCC1)C(=O)N[C@@H](CS)C(=O)NC1Cc2ccccc2C1)C(c1ccccc1)c1ccccc1 (Ac-DE[Dip]E[Cha]C-X6) | – |
| 1540 nM | CC(=O)N[C@@H](CC(=O)O)C(=O)N[C@@H](CCC(=O)O)C(=O)N[C@H](C(=O)N[C@@H](CCC(=O)O)C(=O)N[C@@H](CC1CCCCC1)C(=O)N[C@@H](CS)C(=O)NCCC1CCCCC1)C(c1ccccc1)c1ccccc1 (Ac-DE[Dip]E[Cha]C-X5) | – |
| 700 nM | CC(C)COC(=O)NC(CCC(=O)O)C(=O)N[C@@H](CC(C)C)C(=O)NC(CS)C(=O)NCCc1ccc(C(=O)O)cc1Cl (stereo partly specified) | – |
| 250 nM | CC(=O)N[C@@H](CC(=O)O)C(=O)N[C@@H](CCC(=O)O)C(=O)N[C@H](C(=O)N[C@@H](CCC(=O)O)C(=O)N[C@@H](CC1CCCCC1)C(=O)N[C@@H](CS)C(=O)NCc1ccccc1)C(c1ccccc1)c1ccccc1 (Ac-DE[Dip]E[Cha]C-NHBn) | – |
| 210 nM | CC(=O)N[C@@H](CC(=O)O)C(=O)N[C@@H](CCC(=O)O)C(=O)N[C@H](C(=O)N[C@@H](CCC(=O)O)C(=O)N[C@@H](CC1CCCCC1)C(=O)N[C@@H](CS)C(=O)NCCCc1ccccc1)C(c1ccccc1)c1ccccc1 (Ac-DE[Dip]E[Cha]C-{NH(CH2)3Ph}) | – |
| 40 nM | CC(=O)N[C@@H](CC(=O)O)C(=O)N[C@@H](CCC(=O)O)C(=O)N[C@H](C(=O)N[C@@H](CCC(=O)O)C(=O)N[C@@H](CC1CCCCC1)C(=O)N[C@@H](CC(F)F)C(=O)NOCc1ccccc1)C(c1ccccc1)c1ccccc1 (Ac-DE[Dip]E[Cha]-X1) | – |
| 40 nM | CC(=O)N[C@@H](CC(=O)O)C(=O)N[C@@H](CCC(=O)O)C(=O)N[C@H](C(=O)N[C@@H](CCC(=O)O)C(=O)N[C@@H](CC1CCCCC1)C(=O)N[C@@H](CC(F)F)C(=O)O)C(c1ccccc1)c1ccccc1 (Ac-DE[Dip]E[Cha][Abu(4,4-F2)]-OH) | – |
| 7 nM | CC(=O)N[C@@H](CC(=O)O)C(=O)N[C@@H](CCC(=O)O)C(=O)N[C@H](C(=O)N[C@@H](CCC(=O)O)C(=O)N[C@@H](CC1CCCCC1)C(=O)N[C@@H](CS)C(=O)NCCc1ccccc1)C(c1ccccc1)c1ccccc1 (Ac-DE[Dip]E[Cha]C-NHPhenethyl) | – |
| 4 nM | CC(=O)N[C@@H](CC(=O)O)C(=O)N[C@@H](CCC(=O)O)C(=O)N[C@H](C(=O)N[C@@H](CCC(=O)O)C(=O)N[C@@H](CC1CCCCC1)C(=O)N[C@@H](CC(F)F)C(=O)NCCc1ccccc1)C(c1ccccc1)c1ccccc1 (Ac-DE[Dip]E[Cha][Abu(4,4-F2)]-NHPhenethyl) | – |
| 2 nM | CC(=O)N[C@@H](CC(=O)O)C(=O)N[C@@H](CCC(=O)O)C(=O)N[C@H](C(=O)N[C@@H](CCC(=O)O)C(=O)N[C@@H](CC1CCCCC1)C(=O)N[C@@H](CS)C(=O)NCCc1ccccc1Cl)C(c1ccccc1)c1ccccc1 (Ac-DE[Dip]E[Cha]C-X2) | – |
| 2 nM | CC(=O)N[C@@H](CC(=O)O)C(=O)N[C@@H](CCC(=O)O)C(=O)N[C@H](C(=O)N[C@@H](CCC(=O)O)C(=O)N[C@@H](CC1CCCCC1)C(=O)N[C@@H](CC(F)F)C(=O)C(=O)NCc1ccccc1)C(c1ccccc1)c1ccccc1 (Ac-DE[Dip]E[Cha][X4]-NHBn) | – |
